The structures appear in SMILES notation.

Drawing on ChEMBL document CHEMBL1145606, “Discovery of amino-acetonitrile derivatives, a new class of synthetic anthelmintic compounds” (2008), this text covers EC100 and Activity for one compound.

What all share (format): functional
Assay [1] has as its system Haemonchus contortus. Briefly: Anthelmintic activity against benzimidazole-resistant Haemonchus contortus isolate by larva development assay. Summed up:
(§1)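 Larval development assay: test compounds were embedded in an agar-based nutritive medium that supports development from eggs to third-stage larvae (L3). Plates were incubated for 6 days at 28 °C and 80% relative humidity, and egg hatching and larval development were recorded. Values are means of three experiments.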

In assay [2] the test system is Trichostrongylus colubriformis. Nature of the assay: Anthelmintic activity against levamisole-resistant Trichostrongylus colubriformis isolate by larva development assay. Summed up: as §1
The subject of assay [3] is Trichostrongylus colubriformis. Nature of the assay: Anthelmintic activity against Trichostrongylus colubriformis infected in gerbils assessed as reduction in worm count at 3.2 mg/kg, po. Also on record: scale not given: the % may be the effect or the level left. Summed up: (§2)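 Gerbils (Meriones unguiculatus) were artificially infected with H. contortus larvae 6 days, or T. colubriformis larvae 5 days, before treatment. They were then dosed orally or subcutaneously, and controls received a placebo formulation. Three days post-treatment the animals were sacrificed and dissected for worm recovery.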

Assay [4] relates to Haemonchus contortus. Nature of the assay: Anthelmintic activity against Haemonchus contortus infected in gerbils assessed as reduction in worm count at 3.2 mg/kg, po. On the set-up: scale not given: the % may be the effect or the level left. Put shortly:
as §2

In the case of `CC(C#N)(COc1ccc(F)cc1Cl)NC(=O)c1ccc(OC(F)(F)F)cc1` (centres undefined), the EC100 (in the assay on Haemonchus contortus [1]; in assay [2]) was 0.032 ppm in each case. The Activity in assay [3] was 77%; with Haemonchus contortus [4], 98%.
